Drawing on ChEMBL document CHEMBL4706607, “Anti-tubercular profile of new selenium-menadione conjugates against Mycobacterium tuberculosis H37Rv (ATCC 27294) strain and multidrug-resistant clinical isolates” (Eur J Med Chem, 2021), this text covers MIC for ten compounds.

Converted amounts (≈) assume the structure as drawn.

Assay [1] deals with Mycobacterium tuberculosis. Description: Antimycobacterial activity against multidrug resistance Mycobacterium tuberculosis CDCT-16 clinical isolates assessed as reduction in bacterial growth by resazurin reduction microplate assay. In kind it is functional. Put shortly: (§1)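 REMA in Middlebrook 7H9 broth with 10% ADC. Compounds dissolved at 1 mg/mL in DMSO and diluted to 50 μg/mL in broth containing 5% DMSO. Ten-point two-fold dilutions gave 25.0 to 0.05 μg/mL. Growth and sterility controls on each plate. MIC was the lowest concentration preventing the blue-to-pink change.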

For assay [2], the system named is Mycobacterium tuberculosis. Description: Antimycobacterial activity against multidrug resistance Mycobacterium tuberculosis CDCT-27 clinical isolates assessed as reduction in bacterial growth by resazurin reduction microplate assay. In kind it is functional. Put shortly:
as §1
(In general: Resazurin is reduced to fluorescent resorufin, in cell work by metabolically active cells.)

`CCCC(C)C(=O)[Se]CC1=C(C)C(=O)c2ccccc2C1=O` (stereo not given): the minimum inhibitory concentration (MIC) in assay [1] and in assay [2] was over 10 µM throughout.

Regarding `CC1=C(C[Se]C(=O)c2ccc(Cl)cc2)C(=O)c2ccccc2C1=O`, the MIC in assay [1] and in assay [2] was over 10 µM throughout.

For `CC1=C(C[Se]C(=O)c2ccc(C)cc2)C(=O)c2ccccc2C1=O`, the MIC in assay [1] and in assay [2] was over 10 µM in each case.

Regarding `COc1ccc(C(=O)[Se]CC2=C(C)C(=O)c3ccccc3C2=O)cc1`, the MIC in assay [1] and in assay [2] was over 10 µM throughout.

`NNC(=O)c1ccncc1` [ISONIAZID]: the minimum inhibitory concentration (MIC) in assay [1] is 100 µM (≈ 13.7 µg/mL); in assay [2], 25 µM (≈ 3.43 µg/mL).

As to `CCc1ccc(C(=O)[Se]CC2=C(C)C(=O)c3ccccc3C2=O)cc1`, the minimal inhibitory concentration (MIC) in assay [1] and in assay [2] was over 10 µM throughout.

With `CCCCC(=O)[Se]CC1=C(C)C(=O)c2ccccc2C1=O`, the minimum inhibitory concentration (MIC) in assay [1] and in assay [2] was over 10 µM in each case.

With `CC1=C(C[Se]C(=O)c2ccc(F)cc2)C(=O)c2ccccc2C1=O`, the MIC in assay [1] is 0.8 µM (≈ 0.31 µg/mL); in assay [2], 3.1 µM (≈ 1.2 µg/mL).

Consider `CC1=C(C[Se]C(=O)c2ccccc2C)C(=O)c2ccccc2C1=O`, for which the MIC in assay [1] and in assay [2] was 3.1 µM (≈ 1.19 µg/mL) in each case.

Regarding `CC1=C(C[Se]C(=O)c2ccccc2)C(=O)c2ccccc2C1=O`, the minimal inhibitory concentration (MIC) in assay [1] and in assay [2] was 0.8 µM (≈ 0.295 µg/mL) each time.

The term MIC denotes the least concentration at which growth counts as inhibited.
